In paper PMC5753398 (Journal of the American Chemical Society, 2017):

How the values were obtained:
[1] = tested on: Shh-mediated Hedgehog signaling (Gli-controlled Firefly luciferase) in NIH3T3 cells; assay: Gli-reporter dual luciferase assay in Shh-N-stimulated NIH3T3 cells; type: cell-based, mouse
[2] = tested on: GST-Shh, GST-Ihh, or GST-Dhh; assay: Competition assay for Hh analog selectivity; type: binding, human; settings: 10 μM robotnikinin + 400 nM FLAG-HL2-m5
Outline: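 Competition format: PBS containing 10 μM competitor plus 400 nM FLAG-tagged macrocyclic peptide (recombinant, E. coli) added to wells coated with GST-Shh, GST-Ihh or GST-Dhh (E. coli BL21(DE3)-expressed, Ni-NTA purified). Wells then developed by HRP anti-FLAG antibody, o-phenylenediamine/urea peroxide substrate (pH 5.0) and A450. Relative affinity = (1 − % inhibition)GST-Hh/(1 − % inhibition)GST-Shh. Triplicate, mean and SD.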

[3] = tested on: Shh / Hedgehog pathway activation; settings: read-out: IC50, Shh inhibitory activity in vitro and in cells; similar cell-based assay; cited from earlier work
[4] = tested on: Shh/Patched interaction; settings: read-out: IC50 for inhibition of the Shh/Patched interaction in vitro; ref 25a; cited from earlier work

CC1=C2C[C@H]3[C@@H](CC=C4C[C@@H](O)CC[C@@]43C)[C@@H]2CC[C@]12O[C@@H]1C[C@H](C)CN[C@H]1[C@H]2C [cyclopamine]
Inhibition of Shh-induced luminescence ([1]; 10 μM, assay validation): full inhibition

c1ccc2c(Oc3nc(Nc4ccc(N5CCOCC5)cc4)c4ncn(C5CCCCC5)c4n3)cccc2c1 [purmorphamine]
Effect on signaling pathway in HL2-m5-treated cells ([1]; 5 μM purmorphamine added to cells treated with 10 μM HL2-m5): restored activation

O=C(C[C@@H]1C/C=C/CCC(=O)O[C@H](c2ccccc2)CNC1=O)NCc1ccc(Cl)cc1 [robotnikinin]
Affinity toward Ihh and Dhh relative to Shh [2]: significantly lower affinity
IC50 [3]: ~15 µM

Ac-TLDDMEEMDGLSD-NH2 [L2-pep]
Inhibitory activity in Gli-reporter assay ([1]; concentrations up to 30 μM, identical conditions): no inhibitory activity

HHIP370–390: linear HHIP L2-derived peptide from the literature (GDGMITLDDMEEMDGLSDFTG; UniProt Q96QV1 370-390, looked up, fragment)
IC50 [4]: 150 µM
